MPTP inh: blocks calcium-induced mitochondrial swelling. isolated mouse mitochondria, Ca2+ swelling absorbance, 30 min. inhibition, % at 10 µM. 1.4% of 360,000 active. AID 602449;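 active = inhibition of 50% or more, scaled per plate between neutral and stimulator controls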;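 also: 0% = DMSO wells given calcium and 100% = 1 mM EGTA wells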
aDG glyco act: alpha-DG glycosylation activation; activation, % at 10 µM; 0.22% of 360,000 active; Pro5-aDG cells, alpha-DG glycosylation AlphaScreen (IIH6); 0% Pro5, 100% B10-LARGE cell signal;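 active = activation of at least 8% versus controls, or a plate z-score of at least 8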;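 also: Pro5 are CHO cells carrying HIG-tagged alpha-DG that lacks glycosylation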
ADAM17 inh: ADAM17 inhibition, QFRET primary screen | AID 720648 | P78536 | inhibition, % at 6.95 µM | 0.83% of 370,000 active | recombinant ADAM17, EDANS/DABCYL FRET peptide cleavage;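 active = inhibition above the mean of compounds lying between control limits plus 3 SD, set per campaign, cut at about 8.5% in these data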;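 also: 0% = DMSO-only wells as the low control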
Target sequence (P78536 215-824 limits assumed): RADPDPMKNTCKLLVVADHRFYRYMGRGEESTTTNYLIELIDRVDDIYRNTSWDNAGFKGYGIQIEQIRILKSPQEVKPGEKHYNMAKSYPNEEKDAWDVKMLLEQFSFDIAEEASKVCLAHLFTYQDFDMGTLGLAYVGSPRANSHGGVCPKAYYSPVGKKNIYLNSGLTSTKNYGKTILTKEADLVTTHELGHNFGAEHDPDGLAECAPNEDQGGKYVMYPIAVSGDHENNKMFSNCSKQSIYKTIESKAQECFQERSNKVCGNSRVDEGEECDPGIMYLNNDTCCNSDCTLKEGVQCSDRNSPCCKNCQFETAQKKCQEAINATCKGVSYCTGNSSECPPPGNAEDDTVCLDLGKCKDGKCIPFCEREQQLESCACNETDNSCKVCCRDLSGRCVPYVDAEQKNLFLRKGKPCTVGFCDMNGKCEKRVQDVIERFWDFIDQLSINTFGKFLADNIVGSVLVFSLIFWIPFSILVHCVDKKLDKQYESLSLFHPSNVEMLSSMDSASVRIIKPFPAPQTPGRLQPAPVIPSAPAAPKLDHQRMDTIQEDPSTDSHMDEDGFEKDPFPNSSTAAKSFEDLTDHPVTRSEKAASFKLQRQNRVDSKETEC
Lipid droplet: hepatic lipid droplet formation modulation; AML12 mouse hepatocytes, oleate lipid droplets, BODIPY imaging; inhibition, % at 6.5 µM; 0.4% of 240,000 active; AID 1656;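 active = lipid droplet intensity inhibited by at least 50%, with more than 500 cells counted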
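Test system: AML12 hepatocytes (mouse); reagent: oleate loading, 100 µM; dosing: one dose, 6.5 µM compound; incubation: overnight exposure; signal: fluorescence imaging, 20x objective, two fields per well; read-out basis: % inhibition of corrected integrated BODIPY droplet signal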
V-ATPase pH: alters yeast V-ATPase proton transport | S. cerevisiae, pHLuorin cytosolic pH fluorescence | response, % at 10 µM | 0.37% of 350,000 active | AID 504577; in the data active = response mostly above about 7.3%, no sharp cut-off; inactive = mostly below about 5.4%; also: actives read high
ADAM10 inh: inhibitors of human ADAM10; recombinant ADAM10, EDANS/DABCYL FRET peptide cleavage, 3 h; O14672; inhibition, % at 7 µM; 0.62% of 370,000 active;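 active = inhibition above a per-campaign cutoff equal to the mean of compounds falling between control-based bounds plus 3 SD, cut at about 20% in these data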;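 also: 0% = DMSO wells while the 100% control is not disclosed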
MPTP counter: Rhodamine 123 counter-screen of mitochondrial pore hits; shares compounds with MPTP inh; isolated mitochondria, membrane potential, Rhodamine 123 fluorescence; inhibition, % at 10 µM; 78% of 5,000 active; AID 624504; in the data active = inhibition above about 22%;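 also: 0% = DMSO vehicle and 100% = positive control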
MPTP swell DR: dose response confirmation of mitochondrial permeability transition pore inhibitors | shares compounds with MPTP inh | isolated mitochondria swelling, absorbance | IC50, µM | 58% of 780 active | AID 651561; in the data active = IC50 below about 20 µM
MPTP counter DR: MPTP inhibitor counter-screen activity, dose response. shares compounds with MPTP inh. IC50, µM. isolated mitochondria counterscreen, fluorescence read-out. 49% of 780 active; in the data active = IC50 below about 80 µM
Starred values were filed as active, the others as inactive; i = inactive; nt = no result given. This is a sample that favours compounds with a hit; in the whole collection about 3.1% have one here.

SMILES | MPTP inh | aDG glyco act | ADAM17 inh | Lipid droplet | V-ATPase pH | ADAM10 inh | MPTP counter | others
Cc1ccc(NC(=S)NCCSc2ccc(Cl)cc2)cc1 | 99.8* | 0.0 | 4.0 | 1.0 | -3.6 | 9.6 | 99.4*
O=C(Nc1ccccc1Cl)c1cc(C2CCCCN2S(=O)(=O)c2ccccc2)on1 (stereo unspecified) | -0.4 | -0.1 | 4.2 | nt | nt | 16.6 | nt
Cc1cc(Cl)cc(Cl)c1CNc1c([N+](=O)[O-])c(=O)oc2ccccc12 | 90.3* | 0.3 | -1.9 | -6.9 | 0.9 | -5.4 | 96.0*
CCOC(=O)Cc1csc(NC(=O)Nc2cccc(Cl)c2)n1 | 73.1* | 1.5 | 4.0 | 12.1 | 2.6 | 8.1 | 86.3*
COC(=O)C12CCCN1C1C(=O)N(Cc3ccc(C(N)=O)cc3)CC1C2 (stereo unspecified) | nt | nt | -4.5 | nt | nt | -3.5 | nt
Fc1ccccc1C1c2cccn2CCN1C(=S)Nc1cccc(Br)c1 (stereo unspecified) | 3.2 | -0.1 | 2.6 | -2.6 | -2.5 | 5.3 | nt
Cn1c(SCC(=O)NC2CCCCC2)nnc1-c1cccnc1 | 0.5 | 0.0 | -0.1 | -2.1 | -1.5 | -10.9 | nt
COc1ccc(-c2cc3ccccc3n2CC(O)CN2CCCCC2)cc1 (stereo unspecified) | 1.2 | 0.6 | -1.5 | -11.9 | -3.2 | -3.4 | nt
OC(CNCc1ccc(Cl)cc1)(c1ccccc1)c1ccc(F)cc1 (stereo unspecified) | 73.0* | -0.3 | -1.4 | -1.2 | -0.6 | 5.1 | 12.9 | MPTP swell DR=18.5*;MPTP counter DR=24.5*
S=C(NCc1cccnc1)Nc1ccc(Cl)c(Cl)c1 | 71.1* | 0.2 | 6.3 | nt | 6.0 | 18.3 | 93.0*
CCc1ccc(OCC(=O)Nc2ccncc2)c(Br)c1 | 78.8* | 0.1 | -1.8 | 6.1 | 2.7 | -1.9 | 80.1*
Cc1cccc(C)c1NC(=S)NCCSc1ccc(Cl)cc1 | 82.1* | 0.8 | 6.1 | -15.1 | 6.0 | 10.6 | 86.3*
CN1CCN(CC(=O)N2CCn3c4c(c5cc(C6CCCCC6)ccc53)CCCC42)CC1 (stereo unspecified) | 98.2* | -0.6 | nt | -7.9 | -0.7 | nt | -17.1
CC(C)CN1C(=O)[C@]2(CC(=O)N(C)C2c2ccccc2)c2cc(-n3cc(CN(C)C)nn3)ccc21 (stereo partly specified) | nt | nt | 1.2 | nt | nt | 2.9 | nt
O=C(Nc1ccc2ccccc2c1)c1cn(-c2ccccc2)nc1-c1cccs1 | 69.6* | 0.5 | -1.2 | nt | 4.6 | -1.5 | 70.4*
COC[C@@H]1CCCN1c1ccc2c(c1)O[C@H]1CCN(C1)S2(=O)=O | nt | nt | -0.5 | nt | nt | -0.7 | nt
COc1ccccc1C(=O)CSc1nnc(-c2ccncc2)n1-c1ccc(Cl)cc1 | nt | nt | 2.5 | nt | nt | 0.0 | nt
Cc1c(C(=O)Nc2nonc2-c2ccc(F)cc2)oc2ccc(F)cc12 | 80.7* | 0.3 | -1.6 | -5.2 | -6.5 | 2.7 | 84.2*
O=C(Cc1ccccc1)N1CCC(Oc2cccnc2)CC1 | nt | nt | -2.9 | nt | nt | -3.4 | nt
O=C(COc1ccc(-n2ccnc2)cc1)Nc1cccc(F)c1 | 19.8 | -0.1 | -2.5 | 5.1 | -3.6 | -0.1 | nt
COC(=O)[C@]1(CNC(=O)C(F)(F)F)CC(=O)N(C)[C@@H]1c1ccccc1 | nt | nt | -0.6 | nt | nt | -1.5 | nt
CC(=O)N1CCN(c2ccc(Oc3ccc([N+](=O)[O-])c(C(F)(F)F)c3)cc2)CC1 | 80.2* | 2.0 | nt | 1.3 | 2.3 | nt | 75.7*
O=C(Nc1ccc(Cl)cc1)Nc1nnc(CSc2ccc(Cl)cc2)s1 | 85.1* | -1.0 | -0.9 | 9.6 | -2.1 | -2.5 | 63.2*
CC(C)COCC(CN(Cc1ccccc1)c1ccccc1)N1CCCC1 (stereo unspecified) | 92.2* | -0.5 | -4.5 | -20.0 | -5.5 | 0.1 | -4.9 | MPTP swell DR=13.5*;MPTP counter DR=44.1*
CN(Cc1cn(C)nc1-c1ccc(Oc2ccccc2)cc1)Cc1cnc2ccccn12 | 68.8* | 0.5 | 0.3 | -4.4 | 0.0 | 4.4 | 56.5*
SMILES | MPTP inh | aDG glyco act | ADAM17 inh | Lipid droplet | V-ATPase pH | ADAM10 inh | MPTP counter | others
O=C(CSc1nnc(CNC(=O)c2cccs2)o1)c1ccccc1 | 0.9 | -0.2 | -3.2 | 4.1 | 4.9 | -1.4 | nt
Cc1nn(C(C)(C)C)c(C)c1/C=N/OC(=O)Nc1ccc(Cl)cc1 | 79.3* | 0.1 | -0.8 | 2.0 | 1.8 | 3.3 | 89.2*
CCCCc1ccc(NC(=S)NCCc2ccc(F)cc2)cc1 | 81.5* | 3.4 | 7.3 | 1.5 | 4.9 | 8.8 | 104.9*
Cc1cc(C)cc(NC2=CC(=O)CC(c3ccco3)C2)c1 (stereo unspecified) | 0.7 | 0.1 | -2.4 | -3.0 | -1.6 | -6.1 | nt
CC(=O)Nc1ccc(NC(=O)Nc2cccc(Cl)c2)cc1 | 0.5 | -0.1 | -0.8 | 14.0 | -3.2 | 0.1 | nt
CCOC(=O)c1cnc(SCC(=O)Nc2cc(OC)cc(OC)c2)nc1N | 86.7* | 2.5 | -1.0 | nt | 3.3 | 4.4 | 49.1*
CC(C)CCn1c(NCCN(C)C)nc2c1c(=O)[nH]c(=O)n2C | 0.1 | -0.2 | -4.0 | nt | 3.1 | 7.0 | nt
O=C(Cc1ccc(Cl)cc1)Nc1ccc(Br)cn1 | 3.1 | 0.0 | 0.5 | -2.6 | -0.7 | 13.7 | nt
O=C(CN1CCN(Cc2ccc(Cl)cc2)C1=O)NCCCN1CCN(c2ccc(F)cc2)CC1 | 69.0* | 2.4 | -3.8 | 8.8 | 16.6* | -1.0 | 16.2 | MPTP swell DR=10.6*;MPTP counter DR=11.8*
COCCNc1nc(NCC2CCCCC2)c2sc(-c3ccccc3)cc2n1 | 69.7* | 3.9 | -3.6 | nt | nt | -18.7 | 93.0*
O=C(Nc1cccc(F)c1)OC1CC2CC1[C@H]1CCCCN1[C@H]2Cc1ccccc1 (stereo partly specified) | nt | nt | -6.7 | nt | nt | -14.4 | nt
Cc1ccccc1NC(=O)CSc1nnc2ccc(-c3ccncc3)nn12 | -0.5 | 0.5 | -2.0 | nt | 0.1 | -4.2 | nt
O=C(OCC#CCSc1nnc(-c2cccc3ccccc23)o1)C1CC1 | nt | nt | -12.6 | nt | nt | -55.5 | nt
O=C(NCCCc1ccccc1)[C@H](CO)NC1(C(=O)NCCc2c[nH]c3ccccc23)CCCCC1 | nt | nt | -3.2 | nt | nt | 0.5 | nt
CCc1ccc(Nc2cc(C(=O)NCCCN3CCOCC3)c3ccccc3n2)cc1 | 51.8* | 0.1 | 1.9 | nt | 0.9 | -2.5 | -24.6 | MPTP swell DR=i;MPTP counter DR=>80
Cc1cc(NC2CCCCC2)nc(NCc2ccccc2)n1 | 85.8* | -0.4 | -4.2 | -82.6 | -0.2 | -9.0 | 110.9*

Assay outcomes as filed in PubChem BioAssay.
